Calls of active or inactive are those of the source. The calls are words filed in the database; no cut-off is given here.
What was measured:
HT-29 [1] = experiment: Downregulation of cyclin D3 expression in human HT-29 cells at 10 uM after 48 hrs by immunoblotting method; type: functional, cell-based
How it was run: (§1)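 HT-29 exposed to 10 μM for 48 h; whole-cell lysates immunoblotted for the indicated proteins (total and cleaved PARP for the apoptosis line).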

HT-29 [2] = experiment: Induction of apoptosis in human HT-29 cells assessed as mitochondrial membrane depolarization at 30 uM by JC-1 dye-based fluorescence assay in presence of cyclosporinA; type: functional, cell-based
HT-29 [3] = experiment: Increase in extracellular acidification rate in human HT-29 cells at 10 uM measured for 20 to 150 mins by time-resolved fluorescence assay relative to control; type: functional
How it was run: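 HT-29 cells seeded 80 000/well, incubated overnight at 37 °C without CO2. Washed and loaded with pH-sensitive time-resolved fluorescence probe in low-buffering medium (1 mM PBS pH 7.4, 20 mM glucose, salts), 10 min at 37 °C, then compound added, wells unsealed. Read 200 min at 37 °C; lifetime converted to pH, rate taken 20–150 min as H+ change/min; n = 8.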

HT-29 [4] = experiment: Induction of apoptosis in human HT-29 cells assessed as increase in caspase 3/7 activity at 30 uM after 2 hrs by luminescent assay relative to control; type: functional
How it was run: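 HT-29 cells exposed to compound 2 h; effector/initiator caspase enzymatic activity measured by luminescent assays, normalized to control treatment; means ± SEM, n = 4.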

HT-29 [5] = experiment: Upregulation of p21/Cip1 expression in human HT-29 cells at 10 uM after 48 hrs by immunoblotting method; type: functional, cell-based
How it was run: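 HT-29 cells exposed 48 h to 10 μM compound. Whole-cell protein lysates probed for cell-cycle modulators by immunoblotting.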

HT-29 [6] = experiment: Increase in extracellular acidification rate in human HT-29 cells at 10 uM measured for 20 to 150 mins by time-resolved fluorescence assay; type: functional
How it was run: (§2)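 HT-29 seeded 80 000 cells/well, held overnight at 37 °C without CO2. Low-buffering medium (1 mM PBS pH 7.4, 20 mM glucose, salts) with pH-sensitive lifetime probe, unsealed wells. Time-resolved fluorescence at 37 °C for 200 min, lifetime converted to pH. Acidification rate (H+ change/min) taken over 20–150 min; means ± SEM, n = 8.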

[7] = Dissociation constant, pKa of the compound by UV metric method; type: physicochemical
How it was run: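 UV-metric titration with 0.15 M KCl at 25 °C: pH 12.0–2.0 at 32–26 μM in methanol/water cosolvent, and pH 12.5–8.9 at 30–21 μM in water.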

HT-29 [8] = experiment: Induction of apoptosis in human HT-29 cells at 30 uM after 24 hrs by annexin V-FLUOS/propidium iodide staining-based flow cytometry in presence of 3H-1,2-dithiole-3-thione; type: functional, cell-based
How it was run: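 HT-29 treated 24 h with 30 μM with or without antioxidant (NAC 1 mM, D3T 25 μM). Apoptosis by annexin V/propidium iodide flow cytometry; means ± SEM, n = 3.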

HT-29 [9] = experiment: Induction of cell cycle arrest in human HT-29 cells assessed as accumulation at G0/G1 phase at 10 uM by flow cytometry (reference value: 66%); type: functional
HT-29 [10] = experiment: Antiproliferative activity against human HT-29 cells assessed as cellular DNA content after 72 hrs by CyQUANT NF fluorescence assay; type: functional, cell-based; conditions: HT-29, 72 h
How it was run: (§3)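 Cells seeded at 750 (HT-29), 250 (PC-3) or 900 (T84, MCF7) cells/well, treated next day with concentration series for 72 h (HT-29, PC-3) or 96 h (T84, MCF7). Relative cell number from cellular DNA content by fluorescent DNA-binding dye. Variable-slope fit; efficiency = maximal inhibition (100% − Bottom) vs untreated; IC50 relative to the compound's own maximal efficiency.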

T84 = experiment: Antiproliferative activity against human T84 cells assessed as cellular DNA content after 96 hrs by CyQUANT NF fluorescence assay relative to control; type: functional; how it was run: as §3
[11] = biological target: T1, Peroxisome proliferator-activated receptor alpha (Homo sapiens, UniProt Q07869); experiment: Competitive binding affinity to PPARalpha (unknown origin) by TR-FRET assay
T1 sequence (Q07869 whole entry): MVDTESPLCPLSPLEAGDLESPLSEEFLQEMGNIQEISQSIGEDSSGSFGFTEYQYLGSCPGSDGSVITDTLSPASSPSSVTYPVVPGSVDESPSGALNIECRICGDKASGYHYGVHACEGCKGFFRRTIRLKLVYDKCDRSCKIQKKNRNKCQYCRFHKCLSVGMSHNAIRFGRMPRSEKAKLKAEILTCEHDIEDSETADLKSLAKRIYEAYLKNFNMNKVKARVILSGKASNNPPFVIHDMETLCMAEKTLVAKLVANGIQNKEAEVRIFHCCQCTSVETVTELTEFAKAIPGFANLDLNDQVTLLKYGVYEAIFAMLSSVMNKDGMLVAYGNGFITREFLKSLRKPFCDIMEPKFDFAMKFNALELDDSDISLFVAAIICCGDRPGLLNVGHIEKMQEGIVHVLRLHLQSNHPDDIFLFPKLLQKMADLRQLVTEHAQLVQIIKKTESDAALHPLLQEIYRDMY

MCF7 = experiment: Antiproliferative activity against human MCF7 cells assessed as cellular DNA content after 96 hrs by CyQUANT NF fluorescence assay; type: functional, cell-based; conditions: MCF7, 96 h; how it was run: as §3
HT-29 [12] = experiment: Increase in extracellular acidification rate in human HT-29 cells at 2 uM measured for 20 to 150 mins by time-resolved fluorescence assay; type: functional; how it was run: as §2
HT-29 [13] = experiment: Induction of apoptosis in human HT-29 cells assessed as permanent opening of mitochondrial permeability transition pore at 30 uM after 30 mins calcein/CoCl2 staining-based fluorescence assay; type: functional, cell-based
How it was run: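 Trypsinized HT-29 (10^6 cells/mL) in HBSS/Ca with 10 nM calcein and 400 μM CoCl2. Pretreated 60 min at 37 °C with 2 μM cyclosporin A or vehicle, then test compound for 30 min at 37 °C. Washed; mitochondrial calcein fluorescence by flow cytometry; means ± SEM, n = 6.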

HT-29 [14] = experiment: Antiproliferative activity against human HT-29 cells assessed as cellular DNA content at 20 uM after 48 hrs by CyQUANT NF fluorescence assay in presence of glutathione; type: functional, cell-based
How it was run: (§4)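 HT-29 given concentration series of test compound with or without antioxidant (NAC 1 mM, GSH 2.5 mM, D3T 25 μM, α-tocopherol 50 μM, ascorbic acid 500 μM) for 48 h. Relative cell number from DNA-binding fluorescent dye; means ± SD, n = 4.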

HT-29 [15] = experiment: Antiproliferative activity against human HT-29 cells assessed as cellular DNA content at 20 uM after 48 hrs by CyQUANT NF fluorescence assay in presence of ascorbic acid; type: functional, cell-based; how it was run: as §4
HT-29 [16] = experiment: Downregulation of cyclin E2 expression in human HT-29 cells at 10 uM after 48 hrs by immunoblotting method; type: functional, cell-based; how it was run: as §1
HT-29 [17] = experiment: Antiproliferative activity against human HT-29 cells assessed as cellular DNA content at 20 uM after 48 hrs by CyQUANT NF fluorescence assay in presence of 3H-1,2-dithiole-3-thione; type: functional, cell-based; how it was run: as §4

pKa [7]: 3.5
IC50 (HT-29 [10]): 8.1 µM
Ki [11]: 9.1 µM
IC50 (MCF7): 14 µM
Structure (SMILES): COc1c(CC=C(C)C)c(O)c(C(=O)O)c(CCc2ccccc2)c1CC=C(C)C
Activity (HT-29 [1]): Active
Activity (HT-29 [2]): Active
fold change (FC) (HT-29 [3]): 6
fold change (FC) (HT-29 [4]): 2
Activity (HT-29 [5]): Active
Activity (HT-29 [6]): 2.9 ×10⁻⁹ /min
Activity (HT-29 [8]): Active
Activity (HT-29 [9]): 89%
Efficacy (T84): 99%
Activity (HT-29 [12]): 1.5 ×10⁻⁹ /min
Activity (HT-29 [13]): Active
Activity (HT-29 [14]): Active
Activity (HT-29 [15]): Active
Activity (HT-29 [16]): Active
Activity (HT-29 [17]): Active

Reference: ChEMBL document CHEMBL3779787, “Amorfrutin C Induces Apoptosis and Inhibits Proliferation in Colon Cancer Cells through Targeting Mitochondria” (J Nat Prod, 2016)
